Activity calls are given as the source filed them. The calls are words filed in the database; no cut-off is given here.

In general, Kd refers to the equilibrium constant for the complex coming apart. Higher therefore signals lower affinity. A word on the IC50: it is the point on the concentration scale where inhibition reaches its midpoint. Low readings indicate greater potency, high ones weaker potency.

The target in data set [1] is T1, Lethal(3)malignant brain tumor-like protein 3 (Homo sapiens) (UniProt Q96JM7).
T1 sequence (whole entry): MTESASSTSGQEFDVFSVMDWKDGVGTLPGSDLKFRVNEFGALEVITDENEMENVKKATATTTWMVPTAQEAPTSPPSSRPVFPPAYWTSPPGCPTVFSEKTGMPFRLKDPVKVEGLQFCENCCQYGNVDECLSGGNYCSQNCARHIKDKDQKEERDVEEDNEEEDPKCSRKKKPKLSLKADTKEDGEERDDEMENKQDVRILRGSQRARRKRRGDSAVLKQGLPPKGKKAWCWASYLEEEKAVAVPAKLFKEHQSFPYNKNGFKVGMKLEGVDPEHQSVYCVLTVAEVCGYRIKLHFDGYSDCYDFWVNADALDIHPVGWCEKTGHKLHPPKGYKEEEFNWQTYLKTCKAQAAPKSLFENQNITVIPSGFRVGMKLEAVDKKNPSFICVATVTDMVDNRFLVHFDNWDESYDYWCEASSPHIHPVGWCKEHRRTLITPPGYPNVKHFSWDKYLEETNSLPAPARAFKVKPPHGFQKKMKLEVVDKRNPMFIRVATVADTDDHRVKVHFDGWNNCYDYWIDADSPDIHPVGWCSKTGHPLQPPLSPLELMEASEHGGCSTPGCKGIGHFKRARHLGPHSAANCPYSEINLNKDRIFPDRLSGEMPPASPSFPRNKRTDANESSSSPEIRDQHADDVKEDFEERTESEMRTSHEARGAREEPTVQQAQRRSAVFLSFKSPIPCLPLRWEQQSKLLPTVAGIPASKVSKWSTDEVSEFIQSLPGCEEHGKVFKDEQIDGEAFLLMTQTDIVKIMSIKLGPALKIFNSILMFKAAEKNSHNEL
Put plainly: Binding affinity to GFP-tagged full length L3MBTL3 (unknown origin) expressed in HEK293 cells assessed as co-localization with full length L3MBTL3. It is filed as cell-based.

The target of data set [2] is T1, Lethal(3)malignant brain tumor-like protein 3 (Homo sapiens). Put plainly: Binding affinity to GFP-tagged full length L3MBTL3 (unknown origin) expressed in HEK293 cells assessed as increase in protein mobility. In kind it is cell-based.
Data set [3] has the same target. Put plainly: Inhibition of GFP-tagged full length L3MBTL3 (unknown origin) expressed in HEK293 cells assessed as disruption of foci formation by immunofluorescence assay. In kind it is cell-based. An outline of the steps:
(§1)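 HEK293 cells seeded on coverslips, transfected 16–24 h after seeding with GFP-3MBT or GFP-FLMBT for 48 h; compounds at indicated concentrations for at least 24 h; Hoechst 33342 stain before spinning-disk confocal imaging; foci quantified by % GFP intensity function.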

The target is the same in data set [4]. As to the kind of experiment: Binding affinity to flag-tagged full length L3MBTL3 (unknown origin) expressed in HEK293 cell lysates at 5 nmol by. In kind it is subcellular.
In data set [5] the target is T2, Lethal(3)malignant brain tumor-like protein 3 (Homo sapiens, UniProt Q96JM7).
T2 sequence (Q96JM7 whole entry): T1 sequence (whole entry)
As to the kind of experiment: Binding affinity to L3MBTL3 (unknown origin) by ITC assay.

Data set [6] deals with T1, Lethal(3)malignant brain tumor-like protein 3 (Homo sapiens). Put plainly: Inhibition of GFP-3MBT tagged L3MBTL3 (unknown origin) expressed in HEK293 cells assessed as disruption of foci formation at 100 uM by immunofluorescence assay. It is filed as cell-based. An outline of the steps:
as §1

Data set [7] has the same target. As to the kind of experiment: Inhibition of GFP-3MBT tagged L3MBTL3 (unknown origin) expressed in HEK293 cells assessed as reduction in recovery of fluorescence intensity up to 0.1 mM measured up to 60 secs by FRAP assay. It is filed as cell-based. The following applies: time <= 60.0 sec. An outline of the steps:
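FRAP: HEK293 cells transfected with GFP-3MBT; inhibitor treatment 3–6 h; 488 nm laser bleaching then image acquisition every 2 s on laser scanning confocal microscope. Recovery fitted exponentially from 8–10 nuclei per condition; water as control; experiment repeated 3 independent times.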

The target is the same in data set [8]. As to the kind of experiment: Binding affinity to GFP-3MBT tagged L3MBTL3 (unknown origin) assessed as protein half life at 1 uM.
In data set [9] the target is T2, Lethal(3)malignant brain tumor-like protein 3. Put plainly: Binding affinity to GFP-3MBT tagged L3MBTL3 (unknown origin) assessed as diffusion coefficient at 1 uM (reference value: 0.1272 um2/s).
Data set [10] is described as follows: Cytotoxicity in HEK293T/17 cells assessed as effect on cell viability up to 100 uM incubated for 24 hrs by CellTiter-Glo luminescent cell viability assay. In kind it is toxicity, cell-based. Conditions: human, hek293t/17, 24 h.
Data set [11] has as its target T2, Lethal(3)malignant brain tumor-like protein 3. As to the kind of experiment: Inhibition of L3MBTL3 (unknown origin) using H4K20me2 peptide by Alpha-Screen methylated histone peptide competition assay.
The target is the same in data set [12]. Put plainly: Binding affinity to GFP-tagged full length L3MBTL3 (unknown origin) assessed as diffusion coefficient at 1 uM (reference value: 0.037549815 um2/s).

As for `CCN1C(=O)\C(=C/C=C/C=C2/N(CCC(=O)OCOC(C)=O)c3ccc(C(=O)OCOC(C)=O)cc3C2(C)C)C(=O)N(CCC(=O)NCCCCCCNC(=O)c2ccc(Nc3cc(C(=O)N4CCC(N5CCCC5)CC4)ccc3C(=O)N3CCC(N4CCCC4)CC3)cc2)C1=O`, the result in [1] and in data set [2] was Active. Besides, in data set [3], the inhibition result was “inactive”.
For `O=C(CCCC[C@@H]1SC[C@@H]2NC(=O)N[C@@H]21)NCCOCCOCCOCCOCCOCCOCCOCCOCCOCCOCCOCCNC(=O)c1ccc(Nc2cc(C(=O)N3CCC(N4CCCC4)CC3)ccc2C(=O)N2CCC(N3CCCC3)CC2)cc1`, the outcome in [4] was Active. Besides, the dissociation constant Kd in data set [5] came out at 0.35 µM.
On to `O=C(c1ccc(C(=O)N2CCC(N3CCCCC3)CC2)cc1)N1CCC(N2CCCCC2)CC1`, for which the inhibition entry in [6] and in data set [7] was “inactive” in each case. The T1/2 in data set [8] is 8.2 s. Besides, the Diffusion coefficient in data set [9] worked out at 0.124 um2/s; in data set [12], 0.036 um2/s. This compound also registered a dissociation constant (Kd) in data set [5] above 150 µM. Further, in data set [10], the Activity entry is given as “Non-Toxic”. In addition, the IC50 in data set [11] is above 10 µM.

The values are drawn from ChEMBL document CHEMBL5712070, “Discovery of a chemical probe for the L3MBTL3 methyllysine reader domain” (Nat Chem Biol, 2013).
